Assay results reported in ChEMBL document CHEMBL2407025, “Antiplasmodial and cytotoxic flavans and diarylpropanes from the stems of Combretum griffithii” (J Nat Prod, 2013).
Activity calls are given as the source filed them. The calls are words filed in the database; no cut-off is given here.

Tests used:
Plasmodium falciparum [1] = assay: Antimalarial activity against Plasmodium falciparum K1 assessed as reduction in parasite growth measuring [3H]-hypoxanthine uptake by microculture radioisotope technique; format: functional, organism-based
Procedure, shortened: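 P. falciparum K1 (multidrug-resistant) cultured in vitro by Trager–Jensen method. Growth inhibition read as [3H]-hypoxanthine uptake in a microculture radioisotope assay (Desjardins method). Samples tested up to a maximum final concentration of 10 μg/mL. IC50 taken as the concentration giving 50% reduction in parasite growth. Dihydroartemisinin served as reference.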

MCF7 = assay: Cytotoxicity against human MCF7 cells by colorimetric method; format: functional, cell-based
Procedure, shortened: (§1)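 Human epidermoid carcinoma KB, breast cancer MCF7 and small cell lung cancer NCI-H187 lines assayed by the Skehan colorimetric method. Test samples at a maximum final concentration of 50 μg/mL. Doxorubicin served as reference. Values are reported as IC50.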

KB = assay: Cytotoxicity against human KB cells by colorimetric method; format: functional, cell-based; procedure, shortened: as §1
NCI-H187 = assay: Cytotoxicity against human NCI-H187 cells by colorimetric method; format: functional, cell-based; procedure, shortened: as §1
[2] = tested on: Mycobacterium tuberculosis; assay: Antimycobacterial activity against Mycobacterium tuberculosis H37Ra at 50 ug/ml by MABA; format: functional, organism-based
Procedure, shortened: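 M. tuberculosis H37Ra was tested in vitro by microplate Alamar Blue assay (MABA). 50 μg/mL was the highest test concentration. Isoniazid was run as the reference standard.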

Plasmodium falciparum [3] = assay: Antimalarial activity against Plasmodium falciparum K1 assessed as reduction in parasite growth measuring [3H]-hypoxanthine uptake at 10 ug/ml by microculture radioisotope technique; format: functional, organism-based
[4] = Homo sapiens, MCF7, read-out: IC50

Compound	IC50 (Plasmodium falciparum [1])	IC50 (MCF7; [4])	IC50 (KB)	IC50 (NCI-H187)	Activity [2]	Activity (Plasmodium falciparum [3])	IC50 (MCF7; mcf7)
C[C@H]1[C@@H](O)O[C@@H]2O[C@@]3(C)CC[C@H]4[C@H](C)CC[C@@H]1[C@@]24OO3 [ARTENIMOL]	0.00142 µM	–	–	–	–	–	–
COc1cc2c(cc1O)CC[C@@H](c1ccc(O)c(O)c1)O2	13 µM	110 µM	24.6 µM	72 µM	inactive	–	–
COc1cc([C@@H]2CCc3cc(OC)c(OC)cc3O2)ccc1O [(2S)-4'-HYDROXY-6,7,3'-TRIMETHOXYFLAVAN]	–	–	106 µM	125 µM	inactive	inactive	Not Active
COc1cc(CCCc2c(OC)cc(O)cc2OC)ccc1O	–	64.2 µM	49.3 µM	96 µM	inactive	inactive	–
COc1cc(CCCc2cc(OC)c(O)c(OC)c2)ccc1O	14.5 µM	72 µM	46 µM	42.1 µM	inactive	–	–
COc1cc(CCCc2cc(O)c(OC)cc2OC)ccc1O	–	23.1 µM	24.6 µM	34.6 µM	inactive	inactive	–
COc1cc(OC)c2c(c1)O[C@H](c1ccc(O)c(O)c1)CC2 [(2S)-3',4'-DIHYDROXY-5,7-DIMETHOXYFLAVAN]	9.66 µM	49.1 µM	31.8 µM	10.4 µM	inactive	–	–
COc1cc2c(cc1OC)O[C@H](c1ccc(O)c(O)c1)CC2 [(2S)-3',4'-DIHYDROXY-6,7-DIMETHOXYFLAVAN]	15.7 µM	75 µM	43.1 µM	51.4 µM	inactive	–	–
COc1cccc2c1C(=O)c1c(O)c3c(c(O)c1C2=O)C[C@@](O)(C(=O)CO)C[C@@H]3O[C@H]1C[C@H](N)[C@H](O)[C@H](C)O1 [DOXORUBICIN]	–	–	0.38 µM	0.12 µM	–	–	–
COc1ccc2c(c1)O[C@H](c1ccc(O)c(OC)c1)CC2 [(2S)-4'-HYDROXY-7,3'-DIMETHOXYFLAVAN]	–	88.4 µM	97.9 µM	60.2 µM	inactive	inactive	–
COc1cc([C@@H]2CCc3cc(O)c(OC)cc3O2)ccc1O	–	90.1 µM	69 µM	76.5 µM	inactive	inactive	–
